This note sets out measurements from ChEMBL document CHEMBL4251588, “2-Alkoxycarbonyl-3-arylamino-5-substituted thiophenes as a novel class of antimicrotubule agents: Design, synthesis, cell growth and tubulin polymerization inhibition” (Eur J Med Chem, 2018).

Each structure is given as a SMILES string. Calls of active or inactive are those of the source. The calls are words filed in the database; no cut-off is given here.

As a reminder, the IC50 is the concentration needed to halve the response being measured. The term GI50 denotes the concentration that inhibits growth by half. A high value points to lower sensitivity of the cells. The inhibition is the relative decrease from the control value, in per cent.

The first series has as its system L1210. The series is described as follows: Antiproliferative activity against mouse L1210 cells after 2 days by Coulter counter method. The series is classed as functional, cell-based. The conditions noted are these: L1210, 48 h. The essentials:
(§1)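 Cells suspended at 300,000–500,000 cells/mL; 100 μL suspension added to 100 μL of compound dilutions. Incubated at 37 °C for 2 days (L1210, FM3A), 3 days (CEM) or 4 days (HeLa), then counted by Coulter counter. IC50 is the concentration giving 50% inhibition of proliferation. Values are mean ± SD of two to three independent experiments.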
As for `COC(=O)c1sc(-c2cccs2)cc1Nc1cc(OC)c(OC)c(OC)c1`, the 50% inhibitory concentration (IC50) was determined as 130 nM.

With `COC(=O)c1sc(-c2ccc(C(F)(F)F)cc2)cc1Nc1cc(OC)c(OC)c(OC)c1`, the IC50 amounted to 1200 nM.

Turning to `COc1ccc(/C=C\c2cc(OC)c(OC)c(OC)c2)cc1O` [COMBRETASTATIN A4], the half-maximal inhibitory concentration (IC50) turned out to be 3 nM.

`COC(=O)c1sc(-c2ccc([N+](=O)[O-])cc2)cc1Nc1cc(OC)c(OC)c(OC)c1` registered a concentration for half-maximal inhibition (IC50) of 990 nM.

For the molecule `CCOC(=O)c1sc(-c2ccc(F)cc2)cc1Nc1cc(OC)c(OC)c(OC)c1`, it took 1100 nM to reach half-maximal inhibition (IC50).

Another series has as its system FM3A. The series is described as follows: Antiproliferative activity against mouse FM3A cells after 2 days by Coulter counter method. The conditions noted are these: 48 h. The class given is functional, cell-based. The essentials:
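Cells suspended at 300,000–500,000 cells/mL; 100 μL suspension added to 100 μL of compound dilutions. Incubated at 37 °C for 2 days (L1210, FM3A), 3 days (CEM) or 4 days (HeLa), then counted by Coulter counter. Values are mean ± SD of two to three independent experiments.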
In the case of `COC(=O)c1sc(-c2cccs2)cc1Nc1cc(OC)c(OC)c(OC)c1`, 160 nM corresponded to half-maximal inhibition (IC50).

`COC(=O)c1sc(-c2ccc(C(F)(F)F)cc2)cc1Nc1cc(OC)c(OC)c(OC)c1` showed a 50% inhibitory concentration (IC50) of 1100 nM.

Regarding `COC(=O)c1sc(-c2ccc([N+](=O)[O-])cc2)cc1Nc1cc(OC)c(OC)c(OC)c1`, half-maximal inhibition (IC50) required 930 nM.

Consider `CCOC(=O)c1sc(-c2ccc(F)cc2)cc1Nc1cc(OC)c(OC)c(OC)c1`, for which the IC50 came out at 1000 nM.

In the next series the test system is CCRF-CEM. Put plainly: Antiproliferative activity against human CEM cells after 3 days by Coulter counter method. The series is classed as functional, cell-based. The conditions noted are these: 72 h. The essentials:
as §1
`COC(=O)c1sc(-c2cccs2)cc1Nc1cc(OC)c(OC)c(OC)c1` yielded an IC50 of 160 nM.

The molecule `COC(=O)c1sc(-c2ccc(C(F)(F)F)cc2)cc1Nc1cc(OC)c(OC)c(OC)c1` showed a concentration for half-maximal inhibition (IC50) of 810 nM.

`COc1ccc(/C=C\c2cc(OC)c(OC)c(OC)c2)cc1O` [COMBRETASTATIN A4] registered an IC50 of 2 nM.

`COC(=O)c1sc(-c2ccc([N+](=O)[O-])cc2)cc1Nc1cc(OC)c(OC)c(OC)c1` returned an IC50 of 760 nM.

For the molecule `CCOC(=O)c1sc(-c2ccc(F)cc2)cc1Nc1cc(OC)c(OC)c(OC)c1`, the IC50 is 990 nM.

The subject of the next series is HeLa. The series is described as follows: Antiproliferative activity against human HeLa cells after 4 days by Coulter counter method. The class given is functional, cell-based. To be noted: 96 h. In outline:
as §1
For `COC(=O)c1sc(-c2cccs2)cc1Nc1cc(OC)c(OC)c(OC)c1`, half-maximal inhibition (IC50) was put at 160 nM.

The molecule `COC(=O)c1sc(-c2ccc(C(F)(F)F)cc2)cc1Nc1cc(OC)c(OC)c(OC)c1` gave an IC50 of 1300 nM.

On to `COc1ccc(/C=C\c2cc(OC)c(OC)c(OC)c2)cc1O` [COMBRETASTATIN A4], for which the IC50 was 2 nM.

`COC(=O)c1sc(-c2ccc([N+](=O)[O-])cc2)cc1Nc1cc(OC)c(OC)c(OC)c1`: the IC50 turned out to be 1000 nM.

`CCOC(=O)c1sc(-c2ccc(F)cc2)cc1Nc1cc(OC)c(OC)c(OC)c1` registered a half-inhibitory concentration (IC50) of 2100 nM.

Another series deals with PBL. The series is described as follows: Growth inhibition of resting human PBL after 72 hrs by MTT assay.
Settings: not given
The class given is cell-based. In outline: (§2)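 Donor PBL isolated by density gradient, washed, held overnight at 1.0 × 10^6 cells/mL in RPMI-1640 with 10% FBS. Non-adherent cells reseeded at 5 × 10^5 cells/mL, with 2.5 μg/mL PHA (proliferating) or without it (resting), then given compound dilutions. MTT viability read after 72 h. GI50 is the concentration giving 50% growth reduction; mean ± SEM of two experiments.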
On the technique in general: Tetrazolium assays rely on reduction of a dye to a coloured formazan, in cell work by metabolically active cells.
As to `COC(=O)c1sc(-c2cccs2)cc1Nc1cc(OC)c(OC)c(OC)c1`, growth was halved (GI50) at 85700 nM.

The subject of another series is PBL. The series is described as follows: Growth inhibition of human PHA-stimulated PBL after 72 hrs by MTT assay. The class given is cell-based.
Settings: not given
In outline:
as §2
As to `COC(=O)c1sc(-c2cccs2)cc1Nc1cc(OC)c(OC)c(OC)c1`, the GI50 is 29300 nM.

Tested on in another series: not listed separately
The series is described as follows: Inhibition of bovine brain tubulin polymerization in presence of GTP by spectrophotometric analysis. On the set-up: species or system Bos taurus.
Settings: not given
The essentials:
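0.4 mM GTP added, mixtures rewarmed to 30 °C in cuvettes and turbidity followed at 350 nm.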
Consider `COC(=O)c1sc(-c2cccs2)cc1Nc1cc(OC)c(OC)c(OC)c1`, for which the IC50 was 1200 nM.

A further series is filed under the species Bos taurus. The series is described as follows: Inhibition of [3H]colchicine binding to bovine brain tubulin at 5 uM relative to control.
Settings: not given
The essentials:
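Reaction mixtures held 1 μM tubulin, 5 μM [3H]colchicine and 5 μM test compound. Inhibition of radiolabelled colchicine binding was measured by a previously described method.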
In the case of `COC(=O)c1sc(-c2cccs2)cc1Nc1cc(OC)c(OC)c(OC)c1`, the inhibition is 62%.

The test system of a further series is HeLa. Put plainly: Cell cycle arrest in human HeLa cells assessed as reduction of cells at G1 phase up to 500 uM after 24 hrs by propidium iodide staining-based flow cytometric analysis. The series is classed as functional. To be noted: in the assay text read “500 nM” for “500 uM”. The essentials:
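5 × 10^5 HeLa cells exposed to graded compound levels for 24 h; harvested, fixed in ice-cold 70% ethanol, lysed in buffer containing RNase A and 0.1% Triton X-100, PI-stained, DNA content read by flow cytometry. Phase percentages are means ± SEM of two independent experiments.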
For the molecule `COC(=O)c1sc(-c2cccs2)cc1Nc1cc(OC)c(OC)c(OC)c1`, the outcome was Active.

For the next series, the system named is HeLa. Put plainly: Cell cycle arrest in human HeLa cells assessed as increase in cyclin B1 expression after 24 hrs by Western blot analysis. The series is classed as functional, cell-based.
Settings: not given
In outline:
(§3)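 HeLa cells treated for 24 or 48 h at several concentrations, washed in ice-cold PBS, lysed on ice 30 min and spun at 15000 x g, 4 °C. 10 μg protein separated by SDS-PAGE, blotted, blocked in 3% BSA, probed overnight at 4 °C with primary antibodies, peroxidase secondary and ECL detection. Stripped membranes reprobed for β-actin as loading control.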
(In general: In western blotting, separated proteins are transferred to a membrane and probed.)
Take `COC(=O)c1sc(-c2cccs2)cc1Nc1cc(OC)c(OC)c(OC)c1`: the Activity result was “Dose-dependent effect”.

The subject of a further series is HeLa. The series is described as follows: Cell cycle arrest in human HeLa cells assessed as decrease in cyclin B1 expression after 48 hrs by Western blot analysis. The class given is functional, cell-based.
Settings: not given
In outline:
as §3
With `COC(=O)c1sc(-c2cccs2)cc1Nc1cc(OC)c(OC)c(OC)c1`, the outcome was Active.

For another series, the system named is HeLa. The series is described as follows: Cell cycle arrest in human HeLa cells assessed as decrease in Cdk1 Y15 phosphorylated protein level at 250 nM after 24 to 48 hrs by Western blot analysis. The series is classed as functional, cell-based.
Settings: not given
The essentials:
as §3
With `COC(=O)c1sc(-c2cccs2)cc1Nc1cc(OC)c(OC)c(OC)c1`, the result was Active.

The test system of another series is HeLa. The series is described as follows: Induction of apoptosis in human HeLa cells at 125 to 500 nM after 24 to 48 hrs by annexin V-FITC/propidium iodide staining-based flow cytometric analysis. The series is classed as functional, cell-based.
Settings: not given
The essentials:
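Treated HeLa cells were harvested at 24 or 48 h and double-labeled with annexin-V-FITC, which marks exposed phosphatidylserine, and PI. Apoptotic fractions were measured by flow cytometry; mean ± SEM of three independent experiments.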
Background: In flow cytometry, cells or beads pass a laser one at a time.
`COC(=O)c1sc(-c2cccs2)cc1Nc1cc(OC)c(OC)c(OC)c1`: the result was Active.

A further series relates to HeLa. The series is described as follows: Induction of mitochondrial depolarization in human HeLa cells at 100 to 250 nM by JC-1 staining-based flow cytometric analysis. The series is classed as functional, cell-based. The conditions noted are these: TDE = time-dependent effect. In outline:
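Mitochondrial potential followed in HeLa cells after 6, 12, 24 or 48 h of exposure. Cells stained with the lipophilic cation JC-1 and the fraction with low Δψmt scored by flow cytometry; mean ± SEM of three independent experiments.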
Take `COC(=O)c1sc(-c2cccs2)cc1Nc1cc(OC)c(OC)c(OC)c1`: the Activity result was “Tde”.

The next series deals with HeLa. Put plainly: Induction of ROS production in human HeLa cells at 250 nM after 12 to 24 hrs by H2DCFDA staining-based flow cytometric analysis. The series is classed as functional, cell-based.
Settings: not given
The essentials:
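HeLa cells treated for 6, 12, 24 or 48 h, then loaded with H2-DCFDA and ROS read by flow cytometry; mean ± SEM of three independent experiments.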
With `COC(=O)c1sc(-c2cccs2)cc1Nc1cc(OC)c(OC)c(OC)c1`, the result was Active.

For another series, the system named is HeLa. The series is described as follows: Induction of apoptosis in human HeLa cells assessed as decrease in Bcl-2 levels at 100 to 250 nM after 24 hrs by Western blot analysis. The class given is functional, cell-based.
Settings: not given
In outline:
(§4)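 HeLa cells exposed to compound for varied times, washed twice in ice-cold PBS, lysed on ice 30 min and spun 15000 x g at 4 °C. 10 μg protein per lane by SDS-PAGE, blotted, blocked in 3% BSA, primary antibodies (Bcl-2, Mcl-1) overnight at 4 °C, peroxidase secondary 60 min, ECL detection; membranes stripped and reprobed for β-actin as loading control.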
For `COC(=O)c1sc(-c2cccs2)cc1Nc1cc(OC)c(OC)c(OC)c1`, the result was Active.

The subject of the next series is HeLa. Put plainly: Induction of apoptosis in human HeLa cells assessed as decrease in Mcl-1 levels at 100 to 250 nM after 24 hrs by Western blot analysis. The class given is functional, cell-based.
Settings: not given
In outline:
as §4
For `COC(=O)c1sc(-c2cccs2)cc1Nc1cc(OC)c(OC)c(OC)c1`, the outcome was Active.

In another series the test system is HeLa. The series is described as follows: Cell cycle arrest in human HeLa cells assessed as reduction in cdc25c expression at 100 nM after 24 hrs by Western blot analysis.
Settings: not given
With `COC(=O)c1sc(-c2cccs2)cc1Nc1cc(OC)c(OC)c(OC)c1`, the result was Active.

A further series deals with HeLa. Put plainly: Cell cycle arrest in human HeLa cells assessed as increase in cells at S phase at 500 nM after 24 hrs by propidium iodide staining-based flow cytometric analysis.
Settings: not given
On to `COC(=O)c1sc(-c2cccs2)cc1Nc1cc(OC)c(OC)c(OC)c1`, for which the result was Active.

Another series deals with HeLa. The series is described as follows: Cell cycle arrest in human HeLa cells assessed as accumulation of cells at G2/M phase at 500 nM after 24 hrs by propidium iodide staining-based flow cytometric analysis.
Settings: not given
For the molecule `COC(=O)c1sc(-c2cccs2)cc1Nc1cc(OC)c(OC)c(OC)c1`, the outcome was Active.
